NF-kB neuron act = raises NF-kB expression in human neuronal cells. NF-kB reporter expression; hits give high values. fold change at 12.5 µM. AID 1239. actives 1.6% (n = 190,000); in the data active means fold change above about 3.3
STAT1 act = increases IFN-gamma driven STAT1 reporter signal; actives 2.6% (n = 200,000); activation (% of control), % at 5.5 µM; NIH 3T3 STAT1-luciferase reporter, luminescence; 100% = IFN-gamma alone, no compound;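 active means activation above the screen-wide mean activation plus 3 SD, cut at about 130% in these data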
APP 5'UTR act = APP 5'UTR luciferase reporter activation; SH-SY5Y APP 5'UTR luciferase reporter, luminescence; zero percent = DMSO vehicle wells; activation, % at 2 µM; actives 1% (n = 190,000);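 active means activation above a set limit, based on mean plus 3 SD of controls, cut at about 140% in these data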
FLuc inh counter = counter-screen for luciferase assay inhibitors: firefly luciferase inhibition; P08659; actives 1.5% (n = 200,000); inhibition, % at 10 µM; ATPLite firefly luciferase biochemical luminescence, 10 min;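 active means inhibition above about 50% when tested at 10 µM, limit read from the data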
Target sequence (P08659 whole entry, looked up): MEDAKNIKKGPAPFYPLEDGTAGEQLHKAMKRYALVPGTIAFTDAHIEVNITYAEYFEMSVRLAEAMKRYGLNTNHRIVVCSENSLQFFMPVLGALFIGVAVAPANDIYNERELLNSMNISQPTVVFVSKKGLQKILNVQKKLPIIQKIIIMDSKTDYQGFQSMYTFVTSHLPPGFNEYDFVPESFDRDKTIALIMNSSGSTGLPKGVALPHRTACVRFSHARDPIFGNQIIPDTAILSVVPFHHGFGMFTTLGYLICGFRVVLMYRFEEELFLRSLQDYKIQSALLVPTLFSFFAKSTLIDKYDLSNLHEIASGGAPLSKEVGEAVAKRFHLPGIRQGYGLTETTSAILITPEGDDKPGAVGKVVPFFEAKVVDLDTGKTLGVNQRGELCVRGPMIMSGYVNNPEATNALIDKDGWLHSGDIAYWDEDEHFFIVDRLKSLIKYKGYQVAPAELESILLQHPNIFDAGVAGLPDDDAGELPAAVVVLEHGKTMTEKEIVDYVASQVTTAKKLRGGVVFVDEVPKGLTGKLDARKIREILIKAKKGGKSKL
FLuc act counter = firefly luciferase counter-screen for stimulation assays; P08659; ATPlite luciferase biochemical, luminescence, 10 min; 0 = ATP-free wells, 1 = DMSO control; activation factor at 10 µM; 200,000 tested, under 10 active; AID 1027;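 active means luciferase activation factor, scaled between plate controls, of at least 2 with compound at 10 µM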
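Material: luciferase plus luciferin reagent, cell-free. Medium: PBS buffer for ATP. Also added: ATP substrate, dispensed from a 10.24 µM working solution in PBS. Doses: test compounds dosed from 2 mM stocks in 100% DMSO. Incubation: 10 min post-reagent at room temperature. Technique: light output (luminescence). Read-out basis: luminescence gain marking luciferase activators.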
Hits are given with their value; n = inactive; x = no result given. This is a sample that favours compounds with a hit; in the whole collection about 4.1% have one here.

SMILES | NF-kB neuron act | STAT1 act | APP 5'UTR act | FLuc inh counter | FLuc act counter
O=C(Nc1ccc2c(c1)OCO2)C1CCCN(c2nc3ccccc3s2)C1 (stereo not drawn) | n | 129 | n | n | n
Clc1ccc(SCc2cn3ccsc3n2)cc1 | n | 134.4 | n | n | n
c1ccc2c(Nc3nnc(-c4ccncc4)s3)cccc2c1 | n | n | n | 52 | n
Cc1ccc(S(=O)(=O)N2CCOCC2)cc1NC(=O)COC(=O)CNC(=O)c1ccc(Oc2ccccc2)cc1 | n | n | n | 73.0 | n
Cc1ccc(N=Cc2ccc(N(C)C)cc2)cc1 | n | n | n | n | n
O=C(Nc1cccc(Cl)c1)c1ccc(OC(=S)N2CCOCC2)cc1 | n | 130 | 157 | n | n
N#C/C(=C\c1ccc(N2CCOCC2)o1)C(=O)Nc1ccc(O)cc1 | n | n | n | 50 | n
CC(C)(C)NC(=O)CSc1nc(-c2ccc(F)cc2)cs1 | 4.67 | 141.2 | n | 55.1 | n
CCc1nnc(NC(=O)CSc2nnc(C)n2-c2ccc(C)cc2)s1 | n | n | n | n | n
CCCCCN1C=CC(=C2C(=O)c3ccccc3C2=O)C=C1 | x | n | n | 97 | n
O=C(CCCC(=O)OCC(Cl)=C(Cl)Cl)Nc1ccc(F)cc1 | n | n | n | n | n
Cc1ccc(C(=O)ONc2ccc(N=O)cc2)cc1 | n | n | n | 96.8 | n
CN(C)c1ccc(NC(=O)c2ccc3nsnc3c2)cc1 | n | 144.2 | n | n | n
O=C(NCCC1=CCCCC1)c1cnc2n(c1=O)CCS2 | n | 133 | n | n | n
CC(=O)c1cc(C)ccc1OC(=O)c1ccco1 | n | n | n | n | n
COc1cccc(C(=O)/C=C/Nc2ccc(S(=O)(=O)Nc3nc(C)cc(C)n3)cc2)c1 | n | n | n | n | n
CCc1cc(C(=O)Nc2ccccc2)cs1 | 3.74 | 134.8 | n | n | n
O=C(CSc1ncnc2ccccc12)N1CCCC1 | n | n | n | n | n
COc1cccc(CSc2nc3ccccc3[nH]2)c1 | 4 | n | n | 66.7 | n
C/C(=C\C(=O)O)C(=O)Nc1nccs1 | n | n | n | n | n
COc1ccc(NC(=O)NCc2cccn2C)c(OC)c1 | n | n | x | n | n
Cc1ccccc1-n1nnnc1SCC(=O)NCC1CCCO1 (stereo not drawn) | n | n | n | n | n
COc1ccc(NC2=C(Cl)C(=O)N(CCc3ccccc3)C2=O)cc1 | n | 142 | n | n | n
c1ccc2oc(SCc3cn4ccsc4n3)nc2c1 | n | 138.4 | n | n | n
O=C(NNC(=S)Nc1ccccc1)c1ccc2ncccc2c1 | n | n | n | n | n
SMILES | NF-kB neuron act | STAT1 act | APP 5'UTR act | FLuc inh counter | FLuc act counter
COc1ccc(C(=O)Cc2cc(OC)c(OC)cc2C(=O)c2ccccc2F)cc1OC | n | n | n | n | n
O=C(/C=C/c1ccc2c(c1)OCO2)c1ccco1 | n | n | n | 58.3 | n
O=c1c(Br)c(NCc2ccccc2)cnn1-c1ccc(F)cc1 | n | 129 | n | n | n
COc1ccc2nc(NC(=O)Nc3cccc4ccccc34)sc2c1 | n | n | n | n | n
CCc1nnc(NC(=O)CSc2nc(-c3ccccc3)cc(-c3ccc(OC)cc3)c2C#N)s1 | n | n | n | n | n
O=C(c1cc(-c2ccccc2O)on1)N1CCc2ccccc2C1 | n | n | n | n | n
Cc1ccc2[nH]c3c(c2c1)CCC3=O | n | n | n | n | n
Cc1ccc(C(=O)NCC(=O)O)o1 | n | n | n | n | n
C1CCN(c2c3c(nc4nnnn24)CCCC3)CC1 | n | n | n | n | n
COc1ccc(C(=O)/C=C/c2cccs2)c(OC(=O)c2cccc([N+](=O)[O-])c2)c1 | 6 | n | n | n | n
Cc1c(NC(=O)COC(=O)c2cc(-c3ccc(-c4ccccc4)cc3)nc3ccccc23)c(=O)n(-c2ccccc2)n1C | 4.1 | 146 | n | 85 | n
O=c1n(-c2ccc(Br)cc2)cnn1-c1ncccc1[N+](=O)[O-] | n | 130.5 | n | n | n
Cn1c(=O)[nH]c2sc3c(c2c1=O)CC(C)(C)OC3 | n | n | n | n | n
O=C(NNC(=S)Nc1ccc(Cl)cc1)c1cccs1 | n | 130.9 | n | n | n
N#CCC(=O)N/N=C/c1ccc(Sc2nc3ccccc3s2)o1 | n | n | n | n | n
C#CCSc1nnc(-c2ccc(C)cc2)o1 | 3.72 | 128.8 | n | 55.5 | n
CC(=O)Nc1ccc(N/C=C/C(=O)c2ccco2)cc1 | n | 141 | n | n | n
Cc1nc2ccccc2n1CC(=O)NC(C)C1CC2CCC1C2 (stereo not drawn) | n | n | n | n | n
O=[N+]([O-])c1cc(S(=O)(=O)N2CCCC2)ccc1SCCO | n | n | n | n | n
Cn1c(C(=O)O)c(CC(=O)N2CCC(Cc3ccccc3)CC2)c2ccccc21 | n | n | n | n | n
COc1cc(C(c2c(C)[nH][nH]c2=O)c2c(C)[nH][nH]c2=O)ccc1OC(=O)c1cccc([N+](=O)[O-])c1 | n | n | n | n | n
Cc1ccc(C(=O)N/N=C/C2=Cc3ccccc3OC2C)cc1 (stereo not drawn) | n | n | n | n | n
Cc1ccc(NC(=O)/C(C#N)=C/c2ccsc2)c(C)c1 | n | 137.4 | n | n | n
CCc1nnc(NC(=O)CSc2ccc(-c3nc4ccc(C)cc4[nH]3)cn2)s1 | n | n | 138 | 58 | n
O=C(COc1ccccc1)N1CCc2ccccc21 | n | 134 | n | n | n
SMILES | NF-kB neuron act | STAT1 act | APP 5'UTR act | FLuc inh counter | FLuc act counter
COc1ccc(NC(=O)NN(C(=O)c2ccccc2)C(C)(C)C)cc1 | n | n | n | n | n
Cn1ccsc1=NC(=O)c1ccccc1F | n | n | n | n | n
COc1cc(O)c2c(=O)cc(-c3ccccc3)oc2c1 | n | n | n | n | n
COc1cc(CNC(C)c2ccccc2)cc(Cl)c1OCC(=O)Nc1ccccc1 (stereo not drawn) | n | n | n | n | n
CC(C)c1ccc(NCCC(=O)c2cccs2)cc1 | n | n | n | n | n
S=C(Nc1ccc(Oc2ccc(NC(=S)NC3CCCCC3)cc2)cc1)NC1CCCCC1 | n | n | n | n | n
COc1ccc(-c2cc3nc4c(c(=O)n3[nH]2)CCC4)cc1 | n | n | n | 51.5 | n
CCOC(=O)N1CCN(c2cc(NCCC(=O)O)c3c4c(onc24)-c2ccccc2C3=O)CC1 | n | n | n | n | n
CC1CC(C)CN(C(=O)c2cc3cc(Br)cc(Br)c3o2)C1 (stereo not drawn) | n | n | n | n | n
Nc1ccc2nc(-c3cccnc3)[nH]c2c1 | n | n | x | n | n
Cc1ccc(OCCSc2ncccn2)c(C)c1 | 5.5 | 136 | 168 | n | n
COc1ccc(C2CC(C(F)(F)F)n3nc(C(=O)O)c(Br)c3N2)cc1 (stereo not drawn) | n | n | n | n | n
c1cncc(-c2csc(NCc3ccco3)n2)c1 | n | n | n | n | n
COc1cccc(NC(=S)NN=C2CCCCCC2)c1 | 3.33 | n | n | n | n
Cc1ccc(-n2ncc3c2ncn2c(C)nnc32)cc1C | 3.4 | 136 | n | n | n
c1ccc(CCc2nc(-c3ccccc3)no2)cc1 | n | 134 | n | n | n
CN(C)c1ccc(C(=O)Nc2nc3c(s2)CCCC3)cc1 | n | n | n | 58 | n

Source: PubChem BioAssay (several laboratories)
